The list is not random: actives were taken first. Their share in the collection is about 27%.
CYP2C9 act: human CYP2C9 activators, primary screen, biochemical, luminescence. recombinant CYP2C9, luciferin-H conversion; active compounds read high; factor 1 = untreated enzyme, 0 = blocked. activation factor at 5 µM. hit rate 1.4% among 96,000. AID 1024, 2008;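 active = activation factor of 2 or more for CYP2C9 at a 5 µM dose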
Cav3 T inh: Cav3.2 calcium influx blockers – cell-based, Fluo-4 calcium fluorescence, FDSS, MLSMR library, primary screen. AID 449739, 2010. Voltage-dependent T-type calcium channel subunit alpha-1H (Homo sapiens), O95180. hit rate 4% among 100,000. Cav3.2-expressing cells; active compounds read low. B-score at 10 µM;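 active = single-dose well whose peak fluorescence ratio is a statistical outlier from its plate by either plate-standardised score or position-corrected B-score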
Target sequence (O95180 whole entry, looked up): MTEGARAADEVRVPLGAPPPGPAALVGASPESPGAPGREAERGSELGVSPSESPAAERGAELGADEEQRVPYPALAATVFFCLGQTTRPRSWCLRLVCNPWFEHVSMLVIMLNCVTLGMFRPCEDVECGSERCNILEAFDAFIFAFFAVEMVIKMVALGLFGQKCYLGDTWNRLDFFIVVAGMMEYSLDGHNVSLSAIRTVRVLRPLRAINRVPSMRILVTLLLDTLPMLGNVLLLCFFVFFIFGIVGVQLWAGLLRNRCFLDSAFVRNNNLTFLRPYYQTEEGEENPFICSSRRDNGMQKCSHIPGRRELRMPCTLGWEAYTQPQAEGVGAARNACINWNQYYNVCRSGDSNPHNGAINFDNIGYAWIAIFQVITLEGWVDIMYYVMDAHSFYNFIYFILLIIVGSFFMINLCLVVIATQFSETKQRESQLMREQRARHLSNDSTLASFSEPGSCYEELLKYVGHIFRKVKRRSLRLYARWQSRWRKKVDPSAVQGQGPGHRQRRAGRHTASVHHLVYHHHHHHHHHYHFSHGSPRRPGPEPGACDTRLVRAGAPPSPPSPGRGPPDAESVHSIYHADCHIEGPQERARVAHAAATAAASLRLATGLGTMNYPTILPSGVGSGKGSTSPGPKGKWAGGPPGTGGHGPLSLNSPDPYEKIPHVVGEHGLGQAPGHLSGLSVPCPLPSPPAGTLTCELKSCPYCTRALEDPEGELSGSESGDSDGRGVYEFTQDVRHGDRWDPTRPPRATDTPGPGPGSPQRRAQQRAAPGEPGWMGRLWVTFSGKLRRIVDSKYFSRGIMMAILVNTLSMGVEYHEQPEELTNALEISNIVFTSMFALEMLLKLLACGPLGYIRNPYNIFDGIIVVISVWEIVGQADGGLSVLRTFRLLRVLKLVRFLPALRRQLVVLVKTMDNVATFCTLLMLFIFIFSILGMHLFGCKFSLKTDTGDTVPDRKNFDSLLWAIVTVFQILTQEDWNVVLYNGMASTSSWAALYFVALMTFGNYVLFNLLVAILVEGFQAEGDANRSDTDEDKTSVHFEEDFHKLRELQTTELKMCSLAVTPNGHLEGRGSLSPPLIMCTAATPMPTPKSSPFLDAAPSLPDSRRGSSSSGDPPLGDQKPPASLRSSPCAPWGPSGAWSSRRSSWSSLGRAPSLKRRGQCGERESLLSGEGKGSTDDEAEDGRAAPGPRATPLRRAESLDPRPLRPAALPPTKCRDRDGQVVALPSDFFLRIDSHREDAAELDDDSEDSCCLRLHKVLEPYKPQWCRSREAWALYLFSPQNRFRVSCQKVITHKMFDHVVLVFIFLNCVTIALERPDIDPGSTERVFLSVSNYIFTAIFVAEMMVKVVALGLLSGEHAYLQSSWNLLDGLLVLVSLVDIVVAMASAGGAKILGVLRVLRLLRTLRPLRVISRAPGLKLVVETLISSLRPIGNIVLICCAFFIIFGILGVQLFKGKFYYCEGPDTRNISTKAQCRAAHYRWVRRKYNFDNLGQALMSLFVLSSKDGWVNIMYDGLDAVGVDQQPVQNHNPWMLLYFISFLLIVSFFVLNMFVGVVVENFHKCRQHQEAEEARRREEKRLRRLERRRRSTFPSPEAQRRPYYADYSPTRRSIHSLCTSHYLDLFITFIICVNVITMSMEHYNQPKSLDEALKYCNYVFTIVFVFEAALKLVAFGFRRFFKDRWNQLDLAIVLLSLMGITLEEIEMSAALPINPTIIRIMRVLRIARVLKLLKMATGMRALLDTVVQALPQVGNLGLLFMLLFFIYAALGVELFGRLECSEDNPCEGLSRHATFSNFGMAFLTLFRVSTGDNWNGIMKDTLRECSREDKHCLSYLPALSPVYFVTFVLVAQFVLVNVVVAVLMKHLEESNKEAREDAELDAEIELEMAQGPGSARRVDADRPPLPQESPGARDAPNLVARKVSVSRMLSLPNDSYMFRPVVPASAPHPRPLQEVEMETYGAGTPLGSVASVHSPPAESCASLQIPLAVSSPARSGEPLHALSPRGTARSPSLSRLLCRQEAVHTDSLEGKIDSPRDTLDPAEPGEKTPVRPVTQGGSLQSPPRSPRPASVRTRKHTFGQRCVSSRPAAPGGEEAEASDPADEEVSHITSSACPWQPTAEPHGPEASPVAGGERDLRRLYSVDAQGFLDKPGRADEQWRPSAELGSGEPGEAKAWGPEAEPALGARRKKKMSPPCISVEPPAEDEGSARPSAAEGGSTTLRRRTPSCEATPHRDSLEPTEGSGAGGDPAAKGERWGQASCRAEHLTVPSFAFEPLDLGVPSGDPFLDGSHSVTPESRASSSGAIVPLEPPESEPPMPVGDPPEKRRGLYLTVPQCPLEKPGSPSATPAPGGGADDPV
CYP2C9 inhib: blockers of cytochrome P450 2C9 activity – biochemical, luminescence, ADME assay, primary screen. P11712. CYP2C9 Supersomes, luciferin-H conversion. inhibition, % at 5 µM. hit rate 20% among 96,000. AID 777, 2007;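 active = blocking of liver enzyme CYP2C9 beyond about 50% at 5 µM, limit read from the data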
CYP2C19 act: human CYP2C19 activators, primary screen, biochemical, luminescence. Cytochrome P450 2C19 (Homo sapiens), P33261. recombinant CYP2C19, luciferin-H EGE luminescence; active compounds read high; 0 = fully inhibited enzyme, 1 = untreated enzyme. activation factor at 5 µM. 96,000 tested, under 10 active. AID 1025, 2008;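 active = activation factor of at least 2 at 5 µM in the primary screen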
CYP2C19 inh: blockers of cytochrome P450 2C19 activity – biochemical, luminescence, ADME assay, primary screen; P33261; CYP2C19 Supersomes, luciferin-H EGE luminescence, 30 min; inhibition, % at 5 µM; hit rate 21% among 96,000; AID 778, 2007;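 active = CYP2C19 inhibition above a set limit at 5 µM in the primary screen, cut at about 50% in these data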
HIV Rev-RRE inh: HIV-1 Rev-RRE binding inhibitors, primary screen, biochemical, FRET, protein-RNA interaction; Rev peptide-RRE RNA binding; inhibition, % at 8 µM; hit rate 0.79% among 97,000;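 active = inhibition above the screen-wide mean plus 3 SD, cut at about 35% in these data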
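Test system: Cy5-tagged RRE RNA duplex with fluorescein-tagged Rev peptide; Probe or stimulus: labelled Rev peptide; Schedule: 5 min preincubation and 15 min binding, 25 °C; Signal: FRET fluorescence readout; Evaluation: % inhibition from 671/540 nm acceptor-to-donor ratio, scaled between controls; Control set: DMSO and neomycin B.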
A number is an active result.

`CCSc1nnc(NC(=O)c2ccc3c(c2)OCO3)s1` gave CYP2C9 act inactive, Cav3 T inh inactive, CYP2C9 inhib inactive, CYP2C19 act inactive, CYP2C19 inh inactive and HIV Rev-RRE inh inactive.
For O=S(=O)(NC1CC1)c1ccc(S(=O)(=O)N2CCc3ccccc32)cc1 the results were CYP2C9 act inactive, Cav3 T inh inactive, CYP2C9 inhib 82, CYP2C19 act inactive, CYP2C19 inh 72 and HIV Rev-RRE inh inactive.
Screening Cc1oc(-c2ccccc2F)nc1CS(=O)(=O)CC(=O)NC1CCCC1 returned CYP2C9 act inactive, Cav3 T inh inactive, CYP2C9 inhib 51.5, CYP2C19 act inactive and CYP2C19 inh inactive.
`CC1Cc2ccccc2N1C(=O)CSc1nc2c(c(=O)n(C)c(=O)n2C)n1Cc1ccccc1` (stereo unspecified) gave CYP2C9 act inactive, Cav3 T inh inactive, CYP2C9 inhib 96, CYP2C19 act inactive, CYP2C19 inh 76 and HIV Rev-RRE inh inactive.
Screening O=C(NC1=NCCS1)C1Cc2ccccc2CN1C(=O)c1ccccc1 (stereo unspecified) returned CYP2C9 act inactive, Cav3 T inh inactive, CYP2C9 inhib inactive, CYP2C19 act inactive, CYP2C19 inh 79 and HIV Rev-RRE inh inactive.
`COc1ccc(-c2cc(C(=O)N3CCN(C(c4ccccc4)c4ccccc4)CC3)no2)cc1` gave CYP2C9 act inactive, Cav3 T inh inactive, CYP2C9 inhib inactive, CYP2C19 act inactive, CYP2C19 inh inactive and HIV Rev-RRE inh inactive.
Screening COc1ccc(/C=N/NC(=O)c2ccccc2O)cc1Cn1cc(Cl)cn1 returned CYP2C9 act inactive, Cav3 T inh inactive, CYP2C9 inhib 50.8, CYP2C19 act inactive, CYP2C19 inh inactive and HIV Rev-RRE inh inactive.
COc1ccc(-c2csc(N(CCc3ccccc3)C(=O)COc3ccccc3)n2)cc1 was read as CYP2C9 act inactive, CYP2C9 inhib 92, CYP2C19 act inactive, CYP2C19 inh inactive and HIV Rev-RRE inh inactive.
For Cc1cccc(CCNC(=O)C2CCN(S(=O)(=O)c3c(C)noc3C)CC2)c1 the results were CYP2C9 act inactive, Cav3 T inh inactive, CYP2C9 inhib inactive, CYP2C19 act inactive, CYP2C19 inh inactive and HIV Rev-RRE inh inactive.
For CN(C)c1nc(-c2ccccn2)nnc1-c1ccccc1 the results were CYP2C9 act inactive, Cav3 T inh inactive, CYP2C9 inhib inactive, CYP2C19 act inactive, CYP2C19 inh 51.0 and HIV Rev-RRE inh inactive.
For Cc1nc2c3c(-c4ccccc4)c(-c4ccccc4)oc3ncn2n1 the results were CYP2C9 act inactive, CYP2C9 inhib inactive, CYP2C19 act inactive and CYP2C19 inh inactive.
For C=CCN1C(=O)/C(=C2/C(=O)N(CC(=O)O)c3ccccc32)S/C1=N/c1nccs1 the results were CYP2C9 act inactive, CYP2C9 inhib inactive, CYP2C19 act inactive, CYP2C19 inh inactive and HIV Rev-RRE inh inactive.
COc1ccc(C2C(C(=O)c3ccco3)=C(O)C(=O)N2CCc2ccccc2)cc1OC (stereo unspecified) was read as CYP2C9 act inactive, Cav3 T inh inactive, CYP2C9 inhib inactive, CYP2C19 act inactive, CYP2C19 inh inactive and HIV Rev-RRE inh inactive.
CC/C(=N\OC(=O)c1ccc(OC(C)C)cc1)c1ccc(C)cc1 was read as CYP2C9 act inactive, CYP2C9 inhib 62, CYP2C19 act inactive, CYP2C19 inh 73 and HIV Rev-RRE inh inactive.
`Cc1ccc2c(c1)nnn2C1CCN(CC(=O)NCCc2ccccc2)CC1` gave CYP2C9 act inactive, Cav3 T inh inactive, CYP2C9 inhib inactive, CYP2C19 act inactive, CYP2C19 inh 52.2 and HIV Rev-RRE inh inactive.
Screening NS(=O)(=O)c1ccc(CCNC(=O)CNC(=O)C2CCCCC2)cc1 returned CYP2C9 act inactive, CYP2C9 inhib inactive, CYP2C19 act inactive, CYP2C19 inh inactive and HIV Rev-RRE inh inactive.
`C/C=C1\COC(C(=O)NCCCN2CCCC2=O)(C(F)(F)F)C=C1C=C(C)C` (stereo unspecified) gave Cav3 T inh inactive.
Screening Cc1ccc2c(c1)c1c3n2CCCNC3CCC1 (stereo unspecified) returned CYP2C9 act inactive, Cav3 T inh inactive, CYP2C9 inhib inactive, CYP2C19 act inactive, CYP2C19 inh inactive and HIV Rev-RRE inh inactive.
`O=C(CN1C(=O)C2CC=CCC2C1=O)Nc1nnc(SCc2ccc(Cl)cc2)s1` (stereo unspecified) gave CYP2C9 act inactive, Cav3 T inh -4.5, CYP2C9 inhib inactive, CYP2C19 act inactive, CYP2C19 inh inactive and HIV Rev-RRE inh inactive.
CC(=O)c1cccc(NC(=O)C2CCN(S(=O)(=O)c3c(C)n[nH]c3C)CC2)c1 was read as CYP2C9 act inactive, Cav3 T inh inactive, CYP2C9 inhib inactive, CYP2C19 act inactive, CYP2C19 inh 71.4 and HIV Rev-RRE inh inactive.
Screening Cn1c(=O)[nH]c(=O)c2c1nc(NCCCn1ccnc1)n2CCOc1ccccc1 returned CYP2C9 act inactive, Cav3 T inh inactive, CYP2C9 inhib 98, CYP2C19 act inactive, CYP2C19 inh 99 and HIV Rev-RRE inh inactive.
Cc1ccc(S(=O)(=O)N2CN(Cc3ccco3)c3nc4ccccc4nc32)cc1C was read as CYP2C9 act inactive, Cav3 T inh inactive, CYP2C9 inhib 83.5, CYP2C19 act inactive, CYP2C19 inh 67.9 and HIV Rev-RRE inh inactive.
`CCOC(=O)Cn1c(=O)c2c(nc(Br)n2Cc2ccccc2Cl)n(C)c1=O` gave Cav3 T inh inactive and HIV Rev-RRE inh inactive.
Screening COC(=O)c1nnn(-c2nonc2N)c1CN1CCc2ccccc21 returned CYP2C9 act inactive, Cav3 T inh inactive, CYP2C9 inhib 71.5, CYP2C19 act inactive, CYP2C19 inh 96.2 and HIV Rev-RRE inh inactive.
`CNC(=S)N1N=C(c2ccc(C)cc2)CC1c1ccc(Cl)cc1` (stereo unspecified) gave CYP2C9 act inactive, Cav3 T inh -6.2, CYP2C9 inhib 90, CYP2C19 act inactive, CYP2C19 inh inactive and HIV Rev-RRE inh inactive.
For COC(C[C@@H]1O[C@H]1[C@@H](O)COCc1ccccc1)OC the results were Cav3 T inh inactive.
`C=CCNCc1cccn1-c1sc2c(c1C#N)CCCC2` gave CYP2C9 act inactive, Cav3 T inh inactive, CYP2C9 inhib inactive, CYP2C19 act inactive, CYP2C19 inh inactive and HIV Rev-RRE inh inactive.
Screening CCOC(=O)c1c(C)[nH]c(C(=O)CN2C(=O)NC(C)(c3ccc4ccccc4c3)C2=O)c1C (stereo unspecified) returned CYP2C9 act inactive, Cav3 T inh inactive, CYP2C9 inhib 62, CYP2C19 act inactive, CYP2C19 inh inactive and HIV Rev-RRE inh inactive.
`COc1cc(S(=O)(=O)NC(C)C)ccc1Cl` gave CYP2C9 act 2.5, Cav3 T inh inactive, CYP2C9 inhib inactive, CYP2C19 act inactive, CYP2C19 inh 53 and HIV Rev-RRE inh inactive.

Assay outcomes: PubChem, several laboratories
